# Rows were chosen to be rich in hits. Some 1.1% of all compounds tested hit in one or more screens of this group.
# FXIIa inh = factor XIIa (human) inhibition. purified FXIIa, Boc-QGR-AMC fluorogenic substrate, 2 h. inhibition, % at 5 µM. 220,000 tested, 0.3% active. AID 800; in the data active = inhibition above about 40%;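 note: 0% = enzyme with no compound and 100% = blank without enzyme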
# KLK5 inh = inhibitors of human kallikrein 5; 210,000 tested, 0.59% active; inhibition, % at 5 µM; recombinant hK5, fluorogenic AMC substrate cleavage; Q9Y337;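 active = inhibition of 40% or more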;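 note: 0% = enzyme controls without compound and 100% = no-enzyme blanks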
# FXIa inh = blocks human coagulation factor XIa protease activity. purified FXIa, Boc-Glu-Ala-Arg-AMC fluorogenic substrate. AID 798. inhibition, % at 5 µM. 220,000 tested, 0.14% active;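 active = inhibition of at least 40%; inactive = inhibition below 40%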;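 note: fluorescence of freed AMC excited at 355 nm; 0% = enzyme without compound and 100% = no enzyme blank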
# Furin inh = blocks human furin protease activity | 220,000 tested, 0.061% active | inhibition, % at 20 µM or 30 µM | purified furin, fluorogenic substrate cleavage | P09958; in the data active = inhibition above about 25%
# Target sequence (P09958 108-714 limits assumed): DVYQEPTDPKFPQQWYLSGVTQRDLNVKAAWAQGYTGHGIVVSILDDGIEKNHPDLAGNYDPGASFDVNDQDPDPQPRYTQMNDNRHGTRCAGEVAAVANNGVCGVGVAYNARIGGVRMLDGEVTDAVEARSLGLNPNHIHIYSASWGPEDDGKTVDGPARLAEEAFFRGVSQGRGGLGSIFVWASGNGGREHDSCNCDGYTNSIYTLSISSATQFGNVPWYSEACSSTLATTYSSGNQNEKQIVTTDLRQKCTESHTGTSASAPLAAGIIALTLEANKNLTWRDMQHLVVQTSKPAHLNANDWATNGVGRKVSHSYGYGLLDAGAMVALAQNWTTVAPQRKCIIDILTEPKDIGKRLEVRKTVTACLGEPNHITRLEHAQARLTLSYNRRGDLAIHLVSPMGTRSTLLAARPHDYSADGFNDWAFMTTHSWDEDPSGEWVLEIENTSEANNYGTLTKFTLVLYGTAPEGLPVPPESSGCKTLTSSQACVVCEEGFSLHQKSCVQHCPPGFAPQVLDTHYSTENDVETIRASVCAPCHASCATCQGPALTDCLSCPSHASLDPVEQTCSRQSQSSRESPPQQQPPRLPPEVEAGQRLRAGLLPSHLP
# thrombin 1536 = blocks human thrombin protease activity. P00734. alpha-thrombin, Boc-VPR-AMC fluorogenic substrate cleavage. inhibition, % at 5 µM. 220,000 tested, 0.26% active;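 active = inhibition at or above 40%; inactive = inhibition below 40%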;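 note: 0% = enzyme with no compound and 100% = wells without enzyme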
#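 System – human alpha-thrombin protein · Reagent – Boc-VPR-AMC substrate, 15 µM final · Compound – 5 µM single dose in 0.2% DMSO · Schedule – reaction at room temperature · Technique – AMC fluorescence at 355 nm excitation and 460 nm emission · Read-out basis – % inhibition relative to enzyme controls and enzyme-free blanks · Control set – no-compound enzyme wells and no-enzyme blanks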
# * marks the source's active call; other numbers are inactive results; . = no result shown.
SMILES,FXIIa inh,KLK5 inh,FXIa inh,Furin inh,thrombin 1536
Cc1nn(-c2ccccc2)c(Cl)c1CN(C(=O)CCl)c1ccc(Cl)cc1,16.8,45.4*,8.5,-2.8,18.8
Cc1c(C(=O)C(=O)NCCCn2ccnc2)c2ccccc2n1C,12.0,14.8,1.0,-12.5,1.2
COc1cc(C(=O)OCCN2CCOCC2)cc(OC)c1OC,13.5,-5.7,-1.3,-23.3,0.2
Cc1cc(C)n(C(=O)CNc2cccc(Cl)c2C)n1,44.0*,46.0*,5.1,-23.1,4.6
CCN(CC)C(=O)CN1CCN(c2ncccn2)CC1,10.4,64.3*,4.2,-25.6,32.6
COCCN(C(=O)CSc1nc2ccccc2c(=O)n1CC(C)C)c1c(N)n(Cc2ccccc2)c(=O)[nH]c1=O,-4.0,-21.4,-0.9,-34.5,-1.0
CCCc1cc2c(cc1NS(=O)(=O)c1ccc(CCNC(C)=O)cc1)OCO2,6.3,-2.7,-0.9,-20.0,-5.0
C=CCNc1nc(NC(C)(C)CO)nc(OCC)n1,7.9,-4.2,-4.2,-15.9,-2.8
Cc1ccccc1C(=O)NNC(=O)c1ccoc1C,-0.4,63.2*,2.4,-22.4,16.2
CCN(CC)C(=O)c1ccc(NS(=O)(=O)c2ccc(/C=C/C(=O)O)cc2)cc1,23.4,44.1*,28.8,17.1,.
COc1ccccc1C(=O)NNC(=O)c1sccc1-n1cccc1,3.2,-6.4,2.2,-24.4,-2.6
CCCn1cnc2cc(NCc3cccc(OC)c3O)ccc21,19.4,-4.8,4.8,-38.0,-2.5
COc1cc2c3c(c1)C1(C(=O)N3C(C)(C)C=C2C)C(C#N)=C(N)Oc2cc(O)ccc21 (stereo not drawn),24.9,64.0*,3.9,-11.9,11.9
CCOc1ccc(C(C)=O)cc1NC(=O)/C=C\C(=O)O,8.2,.,4.0,-6.9,-4.0
O=C(Oc1ccc2ccccc2c1)c1ccco1,28.8,17.0,3.9,-16.5,24.4
CC(=O)NNC(=S)NC(=O)c1ccccc1,42.0*,8.0,20.8,-0.2,42.6*
CSc1ccc(C(=O)/C=C/c2ccc(N)cc2)cc1,5.9,69.3*,16.8,-0.7,22.0
CCOC(=O)CC1Sc2ccccc2NC1=S (stereo not drawn),0.0,80.3*,3.8,11.0,-6.8
Cc1sc2ncnc(OCC(=O)NC3CCS(=O)(=O)C3)c2c1C (stereo not drawn),24.1,102.8*,19.6,-5.6,28.6
COc1ccc(C(=O)/C=C/Sc2nc3ccccc3o2)cc1,6.2,-8.3,3.1,-11.9,-4.5
CC(=O)Nc1nnc(SCc2ccc(F)cc2)s1,11.1,55.5*,0.9,-14.4,12.2
CCC(=O)N/C(=N/c1nc(C)cc(C)n1)Nc1cccc(OC)c1,14.0,-10.4,-2.0,-11.7,93.6*
Cc1cc(C)cc(OCC(=O)OCCN2C(=O)c3ccccc3C2=O)c1,6.2,-33.0,-15.9,-23.1,-2.5
CCOC(=O)CSC1=NC(=O)/C(=C\c2ccc(OC(C)=O)cc2)S1,17.1,52.6*,13.4,-7.1,19.9
O=C(NCc1ccco1)C(=O)N1CCCC1,3.9,0.8,-2.4,-24.5,-2.3
SMILES,FXIIa inh,KLK5 inh,FXIa inh,Furin inh,thrombin 1536
CC(C)(C)c1ccc(C(=O)Cn2nc(C(=O)O)c3ccccc3c2=O)cc1,12.4,43.8*,30.4,-11.4,29.0
CC12CCC(c3c(C(=O)O)nn(-c4ccc(F)cc4)c31)C2(C)C (stereo not drawn),22.1,-3.5,4.7,-17.3,4.9
COc1ccc(Oc2ccccc2C=O)cc1,19.7,50.6*,3.7,-15.4,19.6
C=CCc1c(C)[nH]c2c(OC)cccc2c1=S,29.3,46.1*,25.8,-4.3,20.4
COc1ccc(C2N(c3ccccc3)CCN2c2ccccc2)cc1O,45.8*,18.5,33.9,-3.1,8.6
Cc1ccc(C(C(=O)Nc2ccc3c(c2)OCO3)N(C)C(=O)/C=C\c2ccc3c(c2)OCO3)cc1 (stereo not drawn),9.6,-13.4,2.3,-7.4,-8.8
Cc1cc(C)n(C(=O)CNc2ccccc2Cl)n1,20.1,1.6,7.3,-2.2,0.1
Cc1ccc(COc2coc(CO)cc2=O)cc1,-7.6,3.4,-4.6,-30.3,0.7
Cc1ccc(CN(Cc2ccccc2)C(=S)NCC(=O)NCc2cccnc2)o1,7.3,-2.0,2.4,-25.9,.
COc1cccc(/C(O)=C2/C(=O)C(=O)N(CCCN3CCOCC3)C2c2ccncc2)c1 (stereo not drawn),-4.3,117.1*,-3.2,-9.6,0.9
C=C(CCC(=O)c1ccccc1)C(=O)c1ccccc1,-6.2,19.0,-1.5,-9.2,40.9*
Nn1c(SCC(=O)N2CCc3ccccc3C2)nnc1-c1cccs1,19.8,52.4*,19.3,-15.8,17.3
CCOC(=O)C1=C(C)N=C2SCCC(=O)N2C1c1sccc1C (stereo not drawn),22.5,3.2,-7.6,-2.8,8.0
C=C(C)COc1ccc(-c2ncncc2Oc2ccc(OC)cc2)c(O)c1,19.5,43.3*,10.8,6.7,10.4
Clc1ccccc1OCc1nc(-c2ccccn2)no1,1.4,48.2*,3.4,-30.8,2.3
COc1cccc(N2CCN(C(=O)CN(C)S(=O)(=O)c3ccc4c(c3)c(=O)n(C)c(=O)n4C)CC2)c1,1.0,-1.6,-7.5,-24.0,7.0
CCOc1ccc(N(CC(=O)Nc2cc(C)ccc2C)S(=O)(=O)c2c(C)[nH]c(=O)[nH]c2=O)cc1,100.4*,33.8,24.4,-4.6,15.6
CCOc1ccc(NC(=O)CCN2CCN(S(=O)(=O)c3ccc(OC)cc3)CC2)cc1,-4.5,-7.1,-18.1,-28.1,-1.4
CN(CC(=O)NCCc1ccc(F)cc1)Cc1cccc(Cl)c1,28.5,18.0,36.3,-11.6,18.8
CCCCCc1nnc(NC(=O)C2CCCO2)s1 (stereo not drawn),6.3,-13.3,1.0,34.1*,-5.3
O=C(NCc1ccco1)c1c[nH]c2ccc(S(=O)(=O)N3CCOCC3)cc2c1=O,12.2,-26.6,-9.5,-8.0,74.3*
CCOP1(=O)OCC2OC(n3cnc4c(N)ncnc43)C(O)C2O1 (stereo not drawn),8.8,1.6,0.7,-25.2,-1.0
O=C(C1CCCCC1)N1CCC(c2nc3ccccc3[nH]2)CC1,13.1,71.5*,-0.9,-21.4,18.2
CCCOC(=O)c1ccc(Oc2cn[nH]c2-c2ccc(OCC(=O)NN)cc2O)cc1,29.9,41.0*,43.5*,5.7,13.0
Cc1ccc(NC(=O)ON=C2CCCC2)cc1,20.2,43.6*,9.2,0.2,32.3
SMILES,FXIIa inh,KLK5 inh,FXIa inh,Furin inh,thrombin 1536
CC(=O)n1nc(-c2ccccc2)nc1NCc1cccs1,2.6,-2.6,-4.5,-16.5,97.0*
Cc1ccc(OCc2nnc(SCC(=O)O)n2N)cc1,44.6*,-23.5,30.4,-8.4,2.6
O=C(/C=C/c1cccc(Cl)c1)NCc1ccccc1,3.5,-8.5,-5.5,-10.3,-15.2
CCCn1nnnc1NC(=O)COc1ccc(Cl)c(C)c1,14.8,-19.2,31.0,-2.2,-3.5
COc1ccc2c(=O)cc(-c3cccnc3)oc2c1OC,10.8,0.7,1.2,-9.5,2.1
CCOC(=O)N1CCN(C(=O)CSCC(=O)Nc2nc(-c3ccc(Cl)s3)cs2)CC1,15.3,-5.4,8.2,7.2,50.4*
O=S(=O)(/C=C/c1ccccc1)NCc1ccccc1Cl,11.7,-15.9,3.2,-6.4,-8.2
